Measured values from different studies.
Protocols differ between the studies behind these lines.
Target: Homeodomain-interacting protein kinase 1 (HIPK1, Homo sapiens, UniProt Q86Z02)

O=C(NCCCN1CCOCC1)c1ccc(Nc2ncc(Cl)c(-c3ccc(Cl)s3)n2)cc1  remaining binding (binding; competition with immobilised ligand; 1 µM): 8.7%
O=C(O)c1cc(-c2ccc(C3CCNCC3)cc2)c2ccc(-c3ccc(C(F)(F)F)cc3)cc2c1  remaining binding (cell-free assay; competition with immobilised ligand; 1 µM): 97%
C=CC(=O)N1CCC(C(=O)NCC(=O)N2CCN(c3nc(-c4cnc(N)nc4C(F)F)nc(N4CCOCC4)n3)CC2)CC1  remaining binding (binding; competition with immobilised ligand; 1 µM): 97%
c1cncc(-c2cccc(Nc3nccc(NC4CCCCC4)n3)c2)c1  remaining binding (binding; competition with immobilised ligand; 10 µM): 56%
COc1cnc(Nc2cccc(S(N)(=O)=O)c2)nc1N1CCN(c2ccccc2)C(=O)C1  remaining binding (binding; competition with immobilised ligand; 1 µM): 79%
O=C(c1ccc(Nc2nccc(-c3cc4ccccc4s3)n2)cc1)N1CCC(N2CCCC2)CC1  remaining binding (binding; competition with immobilised ligand; 1 µM): 13%
CCN1CCN(Cc2ccc(C(=O)Nc3ccc(C)c(Oc4ccc5c(c4)CC(=O)N5)c3)cc2C(F)(F)F)CC1  remaining binding (binding; competition with immobilised ligand; 1 µM): 83%
c1cnn2ncc(-c3ccnc(N4CCC45COC5)n3)c2c1  remaining binding (binding; 1 µM): 29%
COc1ccc2c(c1)O[C@@H](c1ccc(OC)c(OC)c1)C[C@H]2NC(=O)C1(c2ccc3c(c2)OC(F)(F)O3)CC1  remaining binding (cell-free assay; competition with immobilised ligand; 1 µM): 86%
O=C(c1ccc(Nc2ncc(Cl)c(-c3cc4ccccc4s3)n2)cc1)N1CCC(N2CCCC2)CC1  remaining binding (binding; competition with immobilised ligand; 1 µM): 1.4%
O=C(NS(=O)(=O)c1ccc(NCC2CCOCC2)c([N+](=O)[O-])c1)c1ccc(N2CCN(Cc3ccc(C(F)(F)F)cc3-c3ccc(Cl)cc3)CC2)cc1Oc1cnc2[nH]ccc2c1  remaining binding (cell-free assay; competition with immobilised ligand; 1 µM): 84%
C[C@H]1CCN(c2nccc(-c3cnn4ncccc34)n2)C1  remaining binding (binding; 1 µM): 40%
FC(F)(F)c1ccc2c(c1)nc(-c1cccnc1)n2C1CC1  remaining binding (cell-free assay; competition with immobilised ligand; 1 µM): 100%
CN(CCCC(F)(F)F)c1nccc(-c2cnn3ncccc23)n1  remaining binding (binding; 1 µM): 70%
O=C(NCC1CCOCC1)c1n[nH]cc1NC(=O)c1c(F)cccc1F  remaining binding (binding; competition with immobilised ligand; 1 µM): 69%
CN(C)c1ncc(F)c(-c2cnn3ncccc23)n1  remaining binding (binding; 1 µM): 75%
Cc1cc(-n2nc(Cc3cc(F)cc(C(F)(F)F)c3)nc2C)ccc1C(N)=O  remaining binding (cell-free assay; competition with immobilised ligand; 1 µM): 92%
N[C@H]1CCN(c2nccc(-c3cnn4ncccc34)n2)C1  remaining binding (binding; 1 µM): 54%
C[C@@H](c1ccc(-n2cnc3c(N)ncnc32)cc1)N1CCc2nn(C)c(Cc3ccccc3)c2C1=O  remaining binding (binding; competition with immobilised ligand; 0.1 µM): 91%
CN(C)c1nccc(-c2cnn3ncccc23)n1  remaining binding (binding; 1 µM): 55%
COc1cc(-c2cn(C3CCc4ccccc4N(CC(F)(F)F)C3=O)nn2)ccc1-n1ccc(C)n1 (stereo not drawn)  remaining binding (cell-free assay; competition with immobilised ligand; 1 µM): 96%
